Experimental data of several laboratories.
Each line is one published result; the experiments were not run side by side.
Target: Mitogen-activated protein kinase kinase kinase 11 (MAP3K11, Homo sapiens, UniProt Q16584)
Effect on: enzyme activity
Action: inhibitor

CC(C)(O)[C@H]1CC[C@H](Nc2ccc3ncc(-c4cccc(C(F)(F)F)c4)n3n2)CC1 — remaining activity (1 µM): 68.9%
Cc1ccc(C(=O)Nc2ccc(CN3CCN(C)CC3)c(C(F)(F)F)c2)cc1C#Cc1cnc2cccnn12 — remaining activity (23.5 nM): 98%
Cc1sc(C(=O)NC2COC2)cc1-n1cc(NC(=O)Nc2c(F)cccc2Cl)cn1 — remaining activity (10 µM): 90.7%
COc1cc(Nc2cnc(C#N)c(O[C@H](C)CN(C)C)n2)ncc1-c1cnn(C)c1 — remaining activity (radiometric; 10 µM): 69%
CC(C)(C)c1nc2c(s1)c1nc(N)ncc1c1ccc(NS(=O)(=O)c3c(F)cccc3F)c(F)c12 — remaining activity (radiometric; 1 µM): 22%
Cc1nn(CC(F)(F)F)cc1Nc1ncc(C2CC2)c(NCCc2c[nH]cn2)n1 — remaining activity (radiometric; 1 µM): 91%
O=C(Nc1cnn(-c2csc(C(=O)NC3COC3)c2)c1)Nc1ccccc1Cl — remaining activity (5 µM): 93.5%
Oc1cccc(-c2nc(N3CCOCC3)c3oc4ncccc4c3n2)c1 — remaining activity (10 µM): 57%
O=C(Nc1cccc(Nc2ncc(Br)c(NCCc3cnc[nH]3)n2)c1)N1CCCC1 — remaining activity (radiometric; 1 µM): 2%
FC(F)c1nc2ccccc2n1-c1nc(N2CCOCC2)nc(N2CCOCC2)n1 — remaining activity (10 µM): 97%
Brc1cnc(Nc2cccc(CN3CCOCC3)c2)nc1NCCc1c[nH]cn1 — remaining activity (radiometric; 1 µM): 2%
